In the library only some 1.8% were active in any assay of this set; here they are far more common.
A1 inh = inhibitors of the anti-apoptotic protein A1, read as caspase activation | 330,000 tested, 0.066% active | MEF A1-2A-BIM cells, Caspase-Glo 3/7 luminescence, 3 h; percent of clofoctol response, vehicle zero | AID 2462 | caspase activation, % (no concentration beside the values);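 active = over half of replicate activation scores above 10%, or exactly half above 10 with the replicate mean above 10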
LANA-H2A inh = blocks KSHV LANA binding to histone H2A/H2B; inhibition, % (no concentration beside the values); 320,000 tested, 0.6% active; Q9QR71; cell-free LANA-H2A/H2B peptide, fluorescence polarization; in the data active = inhibition mostly above about 10%, no sharp cut-off; inactive = mostly below about 6.7%
HDAC3 inhib = inhibitors of human histone deacetylase 3; recombinant HDAC3, fluorogenic peptide/trypsin coupled, fluorescence; inhibition, % at 8.3 µM; 320,000 tested, 0.15% active; AID 2718; in the data active = inhibition above about 26%, passing the limit was not always enough
Target sequence (O15379 whole entry, looked up): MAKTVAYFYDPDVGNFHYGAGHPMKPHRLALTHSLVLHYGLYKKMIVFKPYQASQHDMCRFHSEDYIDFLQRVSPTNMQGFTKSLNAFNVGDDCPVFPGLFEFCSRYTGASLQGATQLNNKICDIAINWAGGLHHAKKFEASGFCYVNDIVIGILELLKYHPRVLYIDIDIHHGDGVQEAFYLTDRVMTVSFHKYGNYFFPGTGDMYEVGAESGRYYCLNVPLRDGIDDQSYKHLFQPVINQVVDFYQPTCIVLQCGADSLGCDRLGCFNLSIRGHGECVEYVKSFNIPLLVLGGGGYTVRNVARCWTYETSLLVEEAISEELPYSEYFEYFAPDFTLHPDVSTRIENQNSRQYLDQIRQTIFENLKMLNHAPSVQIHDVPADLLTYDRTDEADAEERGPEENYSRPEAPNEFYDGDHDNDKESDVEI
AI-2 QS modul = modulates the Vibrio harveyi AI-2 quorum sensing system; Vibrio harveyi JMH597 AI-2 luminescence/OD600 ratio, 9 h; hits give low values; strain lacks LuxN and CqsS sensors; 0 = neutral-control median; 300,000 tested, 0.4% active; activity change, % at 7.5 µM; in the data active = activity change below about -75%, passing the limit was not always enough;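 note: luminescence divided by OD600 gain over 9 h not by final OD600 alone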
ATG4B inh = blocks human ATG4B protease cleavage of LC3 substrate; Q9Y4P1; AID 504462; 340,000 tested, 0.51% active; inhibition, % at 8.33 µM; ATG4B cleavage of LC3-PLA2, NBD-HPC fluorescence, 1 h; in the data active = inhibition above about 40%
HKDC1 inh = HKDC1 (human) hexokinase inhibition; Q2TB90; recombinant HKDC1, G6PDH/diaphorase resazurin coupled fluorescence; inhibition, % at 20 µM; 340,000 tested, 0.16% active;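 active = inhibition above about 35% when tested at 20 µM, limit read from the data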;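 note: plate controls were DMSO wells with enzyme for no effect and DMSO wells lacking enzyme for full effect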
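Test system: HK5 enzyme. Quantity: 5 µg/mL HK5 final. Reagent: glucose and ATP substrates. Schedule: 90 min reaction incubation at room temperature, dark. Technique: resazurin-to-resorufin fluorescence via G6PDH and diaphorase coupling, 525/613 nm. Control set: DMSO wells with and without enzyme mix.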
HKDC1 act conf = HKDC1 (human) activation, single-dose confirmed. shares compounds with HKDC1 inh. recombinant HKDC1, G6PDH/diaphorase resazurin fluorescence; hits give low values. inhibition, % at 20 µM. 740 tested, 14% active;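 active = inhibition at or below a set negative limit, negative inhibition meaning the enzyme was activated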
ATG4B confirm = confirmation of human ATG4B inhibitors. shares compounds with ATG4B inh. ATG4B protease fluorescent substrate cleavage assay. inhibition, % at 8.33 µM. 320 tested, 92% active; in the data active = inhibition above about 39%
PLA2 ctr = PLA2 (human) inhibition in ATG4B counter-screen; shares compounds with ATG4B inh; purified PLA2, NBD-C6-HPC fluorescence, 45 min; inhibition, % at 8.33 µM; 1,600 tested, 66% active; in the data active = inhibition above about 50%
Target sequence (P04054 whole entry, looked up): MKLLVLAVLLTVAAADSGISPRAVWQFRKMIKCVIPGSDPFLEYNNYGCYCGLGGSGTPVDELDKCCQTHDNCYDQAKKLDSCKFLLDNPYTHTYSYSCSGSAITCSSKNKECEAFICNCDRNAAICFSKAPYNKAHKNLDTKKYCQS
Numbers without * were called inactive; ? = inconclusive; nt = not tested or not shown.

SMILES | A1 inh | LANA-H2A inh | HDAC3 inhib | AI-2 QS modul | ATG4B inh | HKDC1 inh | HKDC1 act conf | others
COc1ccc(Cn2c(C)nc3c(c2=O)c2nc4ccccc4nc2n3Cc2ccco2)cc1 | nt | nt | nt | nt | 10 | 33 | -10
CCc1cc(C(=O)N2CCCc3ccccc32)sc1C | 1 | 3 | 18 | 25 | 9 | -4 | nt
COC(=O)c1ccc2c(c1)C(C)(C)C(/C=C/c1ccccc1O)=[N+]2C | ? | -20 | 15 | nt | 8 | 38* | 7
COC1=CC(=O)c2c(ccc3ncnc(N)c23)C1=O | nt | nt | nt | nt | 62* | 87* | 88 | ATG4B confirm=49*;PLA2 ctr=-12
Cc1sc(-c2ccccn2)nc1OC(=O)c1ccc(F)cc1F | 1 | 4 | -1 | -5 | -3 | -50 | -27
O=C1C(=C(O)c2ccccc2)C(=O)c2ccccc21 | -1 | 5 | 6 | 35 | 4 | -6 | nt
Cn1ccnc1C(=O)c1cccc(Br)c1 | -3 | 0 | -6 | 1 | 2 | -2 | nt
CN(C)CC/C=C1/c2ccccc2CS(=O)(=O)c2ccccc21 | 1 | 1 | 9 | 24 | 5 | -6 | nt
Clc1ccccc1OCCN1CCC(Cc2ccccc2)CC1 | 1 | -1 | -2 | 22 | 10 | 11 | nt
O=c1nc(/C=C/c2ccccc2C(F)(F)F)cc(C(F)(F)F)[nH]1 | 0 | 0 | -4 | -3 | 45* | 13 | nt | PLA2 ctr=59*
CCC/C(=N\NC(=O)c1ccc(CSc2nncn2C)cc1)c1ccccc1 | 0 | 3 | -10 | 34 | 16 | -10 | nt
Cc1ccccc1C(=O)Nc1ccnn1C1CCN(Cc2cnn(C)c2)CC1 | 0 | 5 | -2 | 1 | 0 | -5 | nt
CCN(CC)c1ccc(NC(=O)CCS(=O)(=O)c2ccc(Br)cc2)c(C)c1 | 0 | 5 | 3 | 6 | -7 | 1 | nt
CCOC(=O)c1ccc(S(=O)(=O)NNC(=O)COc2ccc(C)cc2)cc1 | 0 | -3 | 3 | 4 | 2 | -14 | nt
Cc1ccc(-c2nc(NC(=O)CSc3cc(C)c4ccccc4n3)ns2)cc1 | -2 | -3 | 2 | 24 | 10 | 57* | -2
O=C(NCCNCC(O)COc1ccc(O)cc1)N1CCOCC1 (stereo not given) | nt | nt | nt | nt | 6 | -9 | nt
CCCCn1c(SCC(=O)Nc2cc(C)[nH]n2)nc2ccsc2c1=O | 1 | -1 | -2 | 20 | 45* | -2 | nt | ATG4B confirm=56*;PLA2 ctr=44
CCOC(=O)c1ccc(Nc2nc(-c3cccnc3)nc3ccccc23)cc1 | 0 | -1 | -1 | 43 | -7 | -10 | nt
O=C(O)c1[nH]c2ccccc2c1C(c1cc(Cl)cc([N+](=O)[O-])c1O)c1c(C(=O)O)[nH]c2ccccc12 | -1 | 4 | 11 | 57 | 58* | 38* | 32 | ATG4B confirm=30;PLA2 ctr=40
Cc1noc(C)c1NC(=O)N(C)C[C@H]1Oc2ccc(NS(=O)(=O)c3ccc(F)cc3)cc2C(=O)N([C@H](C)CO)C[C@@H]1C | 1 | 3 | -1 | nt | -10 | -6 | nt
O=C(O)CCNc1cc(N2CCN(C(=O)c3ccco3)CC2)c2noc3c2c1C(=O)c1ccccc1-3 | 0 | 2 | 7 | -22 | 22 | 39* | 14
CCC1C/C(=C\c2cccnc2)C(=O)/C(=C/c2cccnc2)C1 (stereo not given) | nt | nt | nt | nt | 3 | 35* | 33
COc1ccc2c(c1)CCc1c(C(=O)N3CCCc4ccccc43)noc1-2 | 1 | 7 | -17 | 3 | 28 | 38* | -26
Cc1ccc(S(=O)(=O)NCc2nc(-c3ccccc3)no2)cc1 | 2 | 3 | -5 | 27 | -2 | -9 | nt
Cc1cc(Oc2ccc(C(C)(C)C)cc2)nc(N2CCOCC2)n1 | 0 | -7 | 11 | -2 | 4 | 33 | -37*
SMILES | A1 inh | LANA-H2A inh | HDAC3 inhib | AI-2 QS modul | ATG4B inh | HKDC1 inh | HKDC1 act conf | others
S=C(NCCc1ccc(Cl)cc1)NCc1ccccc1 | 0 | -2 | 6 | -22 | 64* | -63 | -12 | PLA2 ctr=73*
COc1ccc(-c2cc(=Nc3ccc(C(=O)O)cc3)c3cc(C)ccc3o2)cc1 | -8 | -1 | -181 | 34 | 41* | 5 | nt | PLA2 ctr=54*
Cc1cc(C)nc(SCc2ccc(C(=O)N/N=C3\CC(C)CC(C)(C)C3)cc2)n1 (stereo not given) | -1 | -1 | 6 | -2 | 47* | -4 | nt | ATG4B confirm=76*;PLA2 ctr=46
Cc1ccc(CCC(=O)Nc2ccc(S(N)(=O)=O)cc2)o1 | 0 | 7 | -4 | 23 | 3 | -5 | nt
Nc1ccc(N=Nc2ccccc2)cc1[N+](=O)[O-] | nt | nt | nt | nt | -7 | -4 | nt
COC(=O)c1cc(NC(=S)NCc2ccc(Cl)cc2)cc(C(=O)OC)c1 | 0 | -2 | 16 | -40 | 22 | -7 | nt
CC(=O)N1c2ccc(Cl)cc2C2C=CCC2C1c1cccc2ccccc12 (stereo not given) | 1 | 3 | -2 | nt | 28 | 42* | 3
OC(Cc1ccncc1)c1ccccc1Cl (stereo not given) | nt | nt | nt | nt | 3 | -9 | nt
O=C1C(=Cc2ccc(Br)o2)C(=O)c2ccccc21 | 2 | -3 | 9 | nt | 69* | 36* | 36
O=C1C(=O)c2c(ccc3ccccc23)-c2ccccc21 | nt | nt | nt | nt | -17 | 33 | -7
CCOc1ccc2c(c1)C(NC(C)=O)C(=O)N2CCN1CCOCC1 (stereo not given) | 0 | 1 | 5 | 5 | -2 | 82* | 61
Cc1ccc(C(=O)OCC(=O)NCc2cccc(Cl)c2)cc1S(=O)(=O)N1CCCCC1 | nt | nt | nt | nt | 1 | -2 | nt
CC(Oc1ccc2c(=O)c(-c3ccc(Cl)cc3)c(C(F)(F)F)oc2c1)C(=O)O (stereo not given) | 0 | 0 | 2 | 21 | -4 | -1 | nt
O=C(Nc1c(C(=O)O)oc2ccc(Br)cc12)c1ccccc1 | 0 | -5 | nt | -16 | 48* | 7 | nt | PLA2 ctr=57*
N#Cc1ccc(CSc2nnc(NC(=O)c3ccc4ncsc4c3)s2)cc1 | -1 | 2 | 9 | 27 | -8 | 51* | 41
COC(=O)c1ccccc1NC(=O)c1cnn2c(C(F)F)cc(C3CC3)nc12 | 0 | -3 | 3 | 42 | -6 | -4 | nt
O=C1C(SCCO)=C(SCCO)C(=O)c2ccccc21 | -3 | -6 | 3 | nt | 44* | 72* | 84 | ATG4B confirm=72*;PLA2 ctr=-16
